Measured values reported in ChEMBL document CHEMBL1129566 (J Med Chem, 1996).
Converted amounts (≈) assume the structure as drawn.

How the values were obtained:
Citrobacter freundii = experiment: In vitro minimum inhibitory concentration required to produce antibacterial activity against Citrobacter freundii 902; format: functional
Method in brief: (§1)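 Two-fold agar dilution on Mueller-Hinton agar. Overnight broth cultures diluted in fresh broth to […]; 10⁴ CFU/spot applied by inoculating apparatus onto plates with graded drug concentrations. Incubated 18 h at 37 °C; MIC taken as the lowest concentration giving complete growth inhibition.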

Escherichia coli [1] = experiment: In vitro minimum inhibitory concentration required to produce antibacterial activity against Escherichia coli 25922; format: functional; method in brief: as §1
Enterococcus faecalis = experiment: In vitro minimum inhibitory concentration required to produce antibacterial activity against Enterococcus faecalis ATCC 29212; format: functional; method in brief: as §1
Enterobacter cloacae = experiment: In vitro minimum inhibitory concentration required to produce antibacterial activity against Enterobacter cloacae 908SSI; format: functional; method in brief: as §1
Pseudomonas aeruginosa [2] = experiment: (§2) In vitro minimum inhibitory concentration required to produce antibacterial activity against Pseudomonas aeruginosa ATCC 27853; format: functional
Method in brief: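 Two-fold agar dilution on Mueller-Hinton agar. Overnight broth cultures diluted in fresh broth, inoculum 10⁴ CFU/spot applied by inoculating apparatus to plates with graded drug concentrations. Plates incubated 18 h at 37 °C. MIC taken as lowest concentration completely inhibiting growth.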

Staphylococcus aureus [3] = experiment: In vitro minimum inhibitory concentration required to produce antibacterial activity against Staphylococcus aureus 743 MRSA; format: functional; method in brief: as §1
Staphylococcus aureus [4] = experiment: In vitro minimum inhibitory concentration required to produce antibacterial activity against Staphylococcus aureus 887MSSA; format: functional; method in brief: as §1
Streptococcus pneumoniae [5] = experiment: In vitro minimum inhibitory concentration required to produce antibacterial activity against Streptococcus pneumoniae 1/37(pen r); format: functional; method in brief: as §1
Streptococcus pneumoniae [6] = experiment: Minimum inhibitory concentration for antibacterial activity against Streptococcus pneumoniae Q19 (pen s); format: functional; method in brief: as §1
Escherichia coli [7] = experiment: Inhibitory concentration against purified penicillin-binding protein(PBP) 1bgamma of Escherichia coli; format: functional
Method in brief: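 PBP purified to homogeneity. IC50 from competition with dansyl-penicillin or a coumarin analogue; protein-bound fluorescence recovered by TCA precipitation and glass-fibre filtration, then read by fluorimetry after drying.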

Enterococcus durans = experiment: Inhibitory concentration against purified beta-Lactam resistant PBP5 from Enterococcus durans; format: functional
Method in brief: (§3)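 PBPs purified to homogeneity. IC50 measured by competition with fluorescent dansyl-penicillin or a coumarin analogue probe. Protein-bound fluorescence determined after TCA precipitation, filtration on glass fibre filters and drying, read on a fluorimeter.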

Streptococcus pneumoniae [8] = experiment: Inhibitory concentration against purified PBP2x from Streptococcus pneumoniae; format: functional; method in brief: as §3
Streptococcus pneumoniae [9] = experiment: Inhibitory concentration against purified cephalosporin-resistant PBP2x.505 from Streptococcus pneumoniae; format: functional; method in brief: as §3
Streptococcus pneumoniae [10] = experiment: Inhibitory concentration against purified cephalosporin-resistant PBP2x.604 from Streptococcus pneumoniae; format: functional; method in brief: as §3
[11] = tested on: Staphylococcus epidermidis; experiment: Inhibitory concentration against purified beta-Lactam-resistant PBP2 from Staphylococcus epidermidis; format: functional; method in brief: as §3
[12] = target: T1, Beta-lactamase SHV-1 (Escherichia coli) (UniProt P0AD63); experiment: Rate of hydrolysis in 0.1 M sodium phosphate buffer at pH=7.0 by Beta lactamase (SHV-2)
T1 sequence (whole entry): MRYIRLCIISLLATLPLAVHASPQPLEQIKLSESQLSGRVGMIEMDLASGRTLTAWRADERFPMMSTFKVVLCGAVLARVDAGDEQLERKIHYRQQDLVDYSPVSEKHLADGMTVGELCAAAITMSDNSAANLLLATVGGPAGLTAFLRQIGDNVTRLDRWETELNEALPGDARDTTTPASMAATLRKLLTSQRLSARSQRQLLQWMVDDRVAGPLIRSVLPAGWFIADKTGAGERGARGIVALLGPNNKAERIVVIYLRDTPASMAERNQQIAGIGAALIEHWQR
Method in brief: (§4)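 β-Lactamases purified to homogeneity; hydrolysis rate of the cephalosporin substrate measured in 0.1 M sodium phosphate buffer, pH 7.0, by standard methods.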

[13] = target: Beta-lactamase TEM (Escherichia coli) (UniProt P62593); experiment: Rate of hydrolysis in 0.1 M sodium phosphate buffer at pH=7.0 by Beta lactamase (TEM-3); method in brief: as §4
Chain of Beta-lactamase TEM (Escherichia coli) (P62593 whole entry): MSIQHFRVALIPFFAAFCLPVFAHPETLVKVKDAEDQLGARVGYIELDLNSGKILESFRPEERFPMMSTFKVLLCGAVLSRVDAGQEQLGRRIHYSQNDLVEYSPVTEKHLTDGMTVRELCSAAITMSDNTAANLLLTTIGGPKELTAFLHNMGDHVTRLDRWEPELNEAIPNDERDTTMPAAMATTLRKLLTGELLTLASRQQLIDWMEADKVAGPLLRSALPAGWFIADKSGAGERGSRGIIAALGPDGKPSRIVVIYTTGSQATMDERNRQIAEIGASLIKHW

[14] = target: Beta-lactamase TEM (Escherichia coli) (UniProt P62593); experiment: Rate of hydrolysis in 0.1 M sodium phosphate buffer at pH=7.0 by Beta lactamase (TEM-4); method in brief: as §4
[15] = target: Beta-lactamase (Bacillus licheniformis) (UniProt P00808); experiment: Rate of hydrolysis in 0.1 M sodium phosphate buffer at pH=7.0 by Beta lactamase (B.l icheniformis 749/C); method in brief: as §4
Chain of Beta-lactamase (Bacillus licheniformis) (P00808 whole entry): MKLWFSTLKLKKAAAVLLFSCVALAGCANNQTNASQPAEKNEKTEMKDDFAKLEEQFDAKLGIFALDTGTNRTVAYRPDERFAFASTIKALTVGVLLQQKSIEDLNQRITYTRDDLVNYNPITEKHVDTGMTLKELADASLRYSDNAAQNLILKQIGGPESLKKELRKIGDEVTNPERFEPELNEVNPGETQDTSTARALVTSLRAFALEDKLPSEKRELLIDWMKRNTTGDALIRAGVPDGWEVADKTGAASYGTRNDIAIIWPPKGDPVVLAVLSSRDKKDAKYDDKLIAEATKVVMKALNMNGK

[16] = target: T1, Beta-lactamase SHV-1 (Escherichia coli); experiment: Rate of hydrolysis in 0.1 M sodium phosphate buffer at pH=7.0 by Beta lactamase (SHV-4); method in brief: as §4
[17] = target: Beta-lactamase (Bacillus licheniformis) (UniProt P00808); experiment: Rate of hydrolysis in 0.1 M sodium phosphate buffer at pH=7.0 by Beta lactamase (Bacillus licheniformis 749/C); method in brief: as §4
Pseudomonas aeruginosa [18] = experiment: as §2; format: functional; method in brief: as §1; remark: listed apart in the source
[19] = target: Beta-lactamase (Proteus vulgaris) (UniProt P52664); experiment: Rate of hydrolysis in 0.1 M sodium phosphate buffer at pH=7.0 by Beta lactamase (Proteus vulgaris 1028)
Chain of Beta-lactamase (Proteus vulgaris) (P52664 whole entry, looked up): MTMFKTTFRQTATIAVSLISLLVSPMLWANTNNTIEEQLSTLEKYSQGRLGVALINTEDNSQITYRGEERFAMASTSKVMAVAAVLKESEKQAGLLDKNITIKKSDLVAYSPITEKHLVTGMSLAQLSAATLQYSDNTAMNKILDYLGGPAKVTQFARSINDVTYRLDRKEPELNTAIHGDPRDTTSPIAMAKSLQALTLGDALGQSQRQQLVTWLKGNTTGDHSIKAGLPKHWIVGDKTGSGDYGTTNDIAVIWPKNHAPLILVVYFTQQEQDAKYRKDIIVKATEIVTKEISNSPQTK

| Structure (SMILES) | MIC (Citrobacter freundii) [µg/mL] | MIC (Escherichia coli [1]) [µg/mL] | MIC (Enterococcus faecalis) [µg/mL] | MIC (Enterobacter cloacae) [µg/mL] | MIC (Pseudomonas aeruginosa [2]) [µg/mL] | MIC (Staphylococcus aureus [3]) [µg/mL] | MIC (Staphylococcus aureus [4]) [µg/mL] | MIC (Streptococcus pneumoniae [5]) [µg/mL] | MIC (Streptococcus pneumoniae [6]) [µg/mL] | IC50 (Escherichia coli [7]) [µM] | IC50 (Enterococcus durans) [µM] | IC50 (Streptococcus pneumoniae [8]) [µM] | IC50 (Streptococcus pneumoniae [9]) [µM] | IC50 (Streptococcus pneumoniae [10]) [µM] | IC50 [11] [µM] | Activity (M min-1 (M of enzyme)-1) [12] | Activity (M min-1 (M of enzyme)-1) [13] | Activity (M min-1 (M of enzyme)-1) [14] | other results |
| --- | --- | --- | --- | --- | --- | --- | --- | --- | --- | --- | --- | --- | --- | --- | --- | --- | --- | --- | --- |
| CC(C)(O/N=C(\C(=O)N[C@@H]1C(=O)N2C(C(=O)[O-])=C(C[n+]3ccccc3)CS[C@H]12)c1csc(N)n1)C(=O)O [CEFTAZIDIME] | 0.5 (≈ 0.915 µM) | 0.25 (≈ 0.457 µM) | > 32 | 1 (≈ 1.83 µM) | 1 (≈ 1.83 µM) | > 32 | 8 (≈ 14.6 µM) | 16 (≈ 29.3 µM) | 0.25 (≈ 0.457 µM) |  |  |  |  |  |  |  |  |  |  |
| C[C@@H](O)[C@H]1C(=O)N2C(C(=O)O)=C(SCCNC=N)C[C@H]12 [IMIPENEM ANHYDROUS] |  |  |  |  |  |  |  |  |  | 0.01 | > 1000 | 0.5 | 0.5 | 5.3 | > 1000 |  |  |  |  |
| CO/N=C(\C(=O)N[C@@H]1C(=O)N2C(C(=O)O)=C(CSc3nc(=O)c(O)nn3C)CS[C@H]12)c1csc(N)n1 [CEFTRIAXONE] | 0.25 (≈ 0.451 µM) | ≤ 0.06 | > 32 | 0.5 (≈ 0.902 µM) | 16 (≈ 28.9 µM) | > 32 | 4 (≈ 7.21 µM) | 2 (≈ 3.61 µM) | ≤ 0.06 | 0.29 | > 500 | 0.5 | 2.5 | 5.5 | 960 | 2310 | 79 | 643 | Activity (M min-1 (M of enzyme)-1) [15]: 1890; Activity (M min-1 (M of enzyme)-1) ([16]; Proteus vulgaris): 3340 |
| Nc1nc(/C(=N/O)C(=O)N[C@@H]2C(=O)N3C(C(=O)O)=C(/C=C4\CCN(CC(F)(F)F)C4=O)CS[C@H]23)cs1 [RO 25-6833] | 0.25 (≈ 0.457 µM) | ≤ 0.06 | 1 (≈ 1.83 µM) | 0.5 (≈ 0.915 µM) |  | 8 (≈ 14.6 µM) | 1 (≈ 1.83 µM) | 1 (≈ 1.83 µM) | 0.06 (≈ 0.11 µM) | 30 | 8 | 0.3 | 0.36 | 0.87 | 25 | 1580 | 14 | 305 | Activity (M min-1 (M of enzyme)-1) [17]: 906; MIC (Pseudomonas aeruginosa [18]): 16 µg/mL (≈ 29.3 µM); Activity (M min-1 (M of enzyme)-1) [16]: 1390; Activity (M min-1 (M of enzyme)-1) [19]: 461 |
